This passage reports inhibition, IC50 and CC50 results from ChEMBL document CHEMBL1153004, “Bis-14-membered ring diketal diamines: synthesis and evaluation of their anti-HIV and anti-tumoral activities” (Eur J Med Chem, 2009).

Series [1] relates to MCF7. The series is described as follows: Antiproliferative activity against human multidrug-resistant MCF7 cells at 10 uM after 3 hrs by MTS assay. Format: functional. Conditions: MCF7, 3 h. An outline of the steps:
(§1)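 Medium was DMEM-Glutamax for KB and HepG2 and RPMI 1640 for the other lines, each with 10% FCS, at 37 °C, 5% CO2. Cells were seeded at 500–800 per well and left to adhere for 24 h. Compounds in DMSO were added at 10^-5 M final, with 3 h exposure. Readout was MTS absorbance versus control wells after blank subtraction; triplicate.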
In general terms: Tetrazolium dyes change colour on reduction, which living cells bring about.

Series [2] deals with Human immunodeficiency virus 1. The series is described as follows: Antiviral activity against HIV1 LAI in human CEM-SS cells assessed as inhibition of viral replication. Format: functional, organism-based. Conditions: Human immunodeficiency virus 1, LAI. In outline:
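CEM-SS cells in RPMI 1640 with 10% FCS at 37 °C, 5% CO2, infected with HIV-1 LAI at 20 TCID50. After 30 min adsorption, cells were washed and resuspended at 10^5 cells/mL with serial compound dilutions. After 5 days, reverse transcriptase activity of released virus particles was measured. IC50 came from a median-effect plot; mean of 2 experiments.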

The test system of series [3] is PC-3. The series can be described thus: Antiproliferative activity against human PC3 cells at 10 uM after 3 hrs by MTS assay. The conditions noted are these: PC-3, 3 h. The series is classed as functional. An outline of the steps:
as §1

The subject of a further series is HepG2. The series is described as follows: Antiproliferative activity against human HepG2 cells at 10 uM after 3 hrs by MTS assay. Format: functional. The conditions noted are these: HepG2, 3 h. An outline of the steps: as §1
Series [4] relates to Human immunodeficiency virus 1. The series can be described thus: Antiviral activity against HIV1 3B in human MT4 cells assessed as inhibition of viral replication. The series is classed as functional, organism-based. The conditions noted are these: Human immunodeficiency virus 1, 3B. In outline: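 MT-4 cells in RPMI 1640 with 10% FCS at 37 °C, 5% CO2, infected with HIV-1 IIIB at 5 TCID50. After 30 min adsorption, cells were washed and resuspended at 10^5 cells/mL with serial compound dilutions. Inhibition of virus-induced cytopathogenicity was read after 5 days. IC50 came from a median-effect plot; mean of 2 experiments.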

In another series the test system is SF-268. The series is described as follows: Antiproliferative activity against human SF268 cells at 10 uM after 3 hrs by MTS assay. The conditions noted are these: SF-268, 3 h. Format: functional. An outline of the steps: as §1
The subject of series [5] is MCF7. The series can be described thus: Antiproliferative activity against human MCF7 cells at 10 uM after 3 hrs by MTS assay. Format: functional. The conditions noted are these: MCF7, 3 h. An outline of the steps:
as §1

Series [6] in a line: Cytotoxicity against human CEM-SS cells by MTT assay. The series is classed as cell-based. An outline of the steps:
(§2)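 Uninfected cells were incubated in parallel with a range of compound concentrations. Viability was read by MTT reduction to formazan, OD 540 nm. CC50 was calculated with the same median-effect program used for IC50. Mean of 2 separate experiments.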

In the next series the test system is A549. The series can be described thus: Antiproliferative activity against human A549 cells at 10 uM after 3 hrs by MTS assay. Format: functional. The conditions noted are these: A549, 3 h. In outline: as §1
For series [7], the system named is HL-60. The series can be described thus: Antiproliferative activity against human HL60 cells at 10 uM after 3 hrs by MTS assay. The conditions noted are these: HL-60, 3 h. The series is classed as functional. In outline: as §1
In a further series the test system is SK-OV-3. The series can be described thus: Antiproliferative activity against human SKOV3 cells at 10 uM after 3 hrs by MTS assay. The series is classed as functional. The conditions noted are these: SK-OV-3, 3 h. In outline:
as §1

For series [8], the system named is HCT-116. The series is described as follows: Antiproliferative activity against human HCT116 cells at 10 uM after 3 hrs by MTS assay. Format: functional. Conditions: HCT-116, 3 h. In outline: as §1
For series [9], the system named is KB. The series can be described thus: Antiproliferative activity against human KB cells at 10 uM after 3 hrs by MTS assay. The series is classed as functional. In outline: as §1
The nature of series [10]: Cytotoxicity against human MT4 cells by MTT assay. The series is classed as cell-based. In outline:
as §2

Series [11] relates to HCT-116. The series is described as follows: Cytotoxicity against human HCT116 cells after 3 hrs by MTS assay. Format: functional, cell-based. The conditions noted are these: HCT-116, 3 h. An outline of the steps: as §1
Series [12] relates to KB. The series is described as follows: Cytotoxicity against human KB cells after 3 hrs by MTS assay. The series is classed as functional, cell-based. An outline of the steps:
as §1

Series [13] concerns HL-60. The series can be described thus: Cytotoxicity against human HL60 cells after 3 hrs by MTS assay. Conditions: HL-60, 3 h. The series is classed as functional, cell-based. An outline of the steps:
as §1

The test system of series [14] is PC-3. The series is described as follows: Cytotoxicity against human PC3 cells after 3 hrs by MTS assay. Format: functional, cell-based. Conditions: PC-3, 3 h. An outline of the steps: as §1
Series [15] deals with MCF7. The series is described as follows: Cytotoxicity against human MCF7 cells after 3 hrs by MTS assay. The series is classed as functional, cell-based. The conditions noted are these: MCF7, 3 h. An outline of the steps: as §1

For the compound `CO[C@H]1CCN(Cc2ccc(CN3CCO[C@H](OC)CC(=O)NCCO[C@@H](OC)CC3)cc2)CCO[C@H](OC)CC(=O)NCCO1` (relative stereo), the inhibition (usually the relative decrease from the control value, in per cent) at 10 µM was determined as 2% in the series with MCF7 [1]; 0% with PC-3 [3]; 4% with HepG2; 0% in the series with SF-268; 13% in the series on MCF7 [5]; 0% in the series on A549. In addition, the inhibition at 10 µM in the series on HL-60 [7] is 10%; in the series with SK-OV-3, 0%; with HCT-116 [8] it was 7%; in the series with KB [9], 0%. For the same compound, the IC50 in [2] and in series [4] was more than 100 µM each time. Further, the CC50 in series [6] and in series [10] was more than 100 µM throughout.

Turning to `c1cc(CN2CCCNCCNCCCNCC2)ccc1CN1CCCNCCNCCCNCC1` [PLERIXAFOR], the values for the IC50 in [2] and in series [4] were 0.32 µM and 0.41 µM, respectively. Also, the CC50 (usually the concentration that lowers cell viability or growth by half) in series [6] was more than 5 µM; in series [10] it was 6.5 µM.

As to `CO[C@@H]1CCN(Cc2ccc(CN3CC[C@@H](OC)OC[C@@H](c4ccccc4)NC(=O)C[C@@H](OC)OC[C@H]3c3ccccc3)cc2)[C@H](c2ccccc2)CO[C@H](OC)CC(=O)N[C@H](c2ccccc2)CO1`, the inhibition at 10 µM was 8% in the series on MCF7 [1]; 15% in the series on PC-3 [3]; 0% in the series with HepG2; 14% with SF-268; 25% in the series with MCF7 [5]; 17% in the series with A549. Also, the inhibition at 10 µM came out at 31% in the series with HL-60 [7], 18% with SK-OV-3, 21% with HCT-116 [8] and 12% with KB [9]. In addition, the IC50 in series [2] and in series [4] was more than 10 µM throughout. Moreover, the CC50 in series [6] and in series [10] was more than 10 µM throughout.

For `CO[C@H]1CC(=O)N[C@H](c2ccccc2)CO[C@H](OC)CCN(Cc2ccc(CN3CC[C@@H](OC)OC[C@@H](c4ccccc4)NC(=O)C[C@H](OC)OC[C@H]3c3ccccc3)cc2)[C@H](c2ccccc2)CO1`, the IC50 (as a rule, the concentration that inhibits the measured activity by half) is 10 µM with HCT-116 [11]; 10 µM with KB [12]; 8.65 µM in series [2]; 10 µM with HL-60 [13]; 10 µM with PC-3 [14]; more than 7.8 µM in [4]. Further, the IC50 in the series on MCF7 [15] amounted to 10 µM. Further, the inhibition at 10 µM is 14% in the series on MCF7 [1]; 51% in the series with PC-3 [3]; 27% in the series on HepG2; 27% with SF-268; 45% with MCF7 [5]; 33% with A549. For the same compound, the inhibition at 10 µM in the series with HL-60 [7] is 54%; in the series on SK-OV-3, 38%; in the series with HCT-116 [8], 47%; with KB [9], 47%. Also, the CC50 is more than 10 µM in series [6] and 7.8 µM in series [10].
